Test results taken from ChEMBL document CHEMBL3232717 (J Med Chem, 2014).

What was measured:
[1] = target: Dipeptidyl peptidase 8 (Homo sapiens, UniProt Q6V1X1); assay: Inhibition of DPP8 (unknown origin)
[2] = target: Dipeptidyl peptidase 2 (Homo sapiens, UniProt Q9UHL4); assay: Inhibition of QPP (unknown origin)
[3] = species: Mus musculus; assay: animal or person; conditions: Blood, po, 1 h, read-out: INH
[4] = target: Dipeptidyl peptidase 4 (Mus musculus, UniProt P28843); assay: Inhibition of DPP4 in mouse plasma
How it was run: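 Plasma DPP-4 inhibition measured in 50% mouse plasma; IC50 read-out.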

[5] = Ratio of drug level in brain to plasma in beagle dog
[6] = system: Salmonella typhimurium; assay: Genotoxicity in Salmonella typhimurium by Ames mutagenicity test; format: toxicity, organism-based; conditions: salmonella enterica subsp. enterica serovar typhimurium
[7] = Tmax in rat at 100 mg/kg/day, po administered for 14 days; format: ADME, organism-based; set-up: route oral; conditions: in vivo
How it was run: (§1)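 Exploratory 14-day oral safety study in male rats dosed at 100 mg/kg/day; AUC(0-24h), Cmax and Tmax determined.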

[8] = Ratio of drug level in brain to plasma in Sprague-Dawley rat
[9] = Unbound fraction in human plasma at 1 to 100 uM; format: ADME, cell-free
How it was run: (§2)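 Radiolabelled ([3H]) compound added to plasma at 1, 10 and 100 μM; mean percentage unbound reported for each species.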

[10] = Inhibition of potassium channel IKr (unknown origin)
[11] = Unbound fraction in Sprague-Dawley rat plasma at 1 to 100 uM; format: ADME, cell-free; how it was run: as §2
[12] = Unbound fraction in beagle dog plasma at 1 to 100 uM; format: ADME, cell-free, Canis lupus familiaris; how it was run: as §2
[13] = target: T1, Prolyl endopeptidase (Homo sapiens, UniProt P48147); assay: Inhibition of PEP (unknown origin)
T1 sequence (P48147 whole entry): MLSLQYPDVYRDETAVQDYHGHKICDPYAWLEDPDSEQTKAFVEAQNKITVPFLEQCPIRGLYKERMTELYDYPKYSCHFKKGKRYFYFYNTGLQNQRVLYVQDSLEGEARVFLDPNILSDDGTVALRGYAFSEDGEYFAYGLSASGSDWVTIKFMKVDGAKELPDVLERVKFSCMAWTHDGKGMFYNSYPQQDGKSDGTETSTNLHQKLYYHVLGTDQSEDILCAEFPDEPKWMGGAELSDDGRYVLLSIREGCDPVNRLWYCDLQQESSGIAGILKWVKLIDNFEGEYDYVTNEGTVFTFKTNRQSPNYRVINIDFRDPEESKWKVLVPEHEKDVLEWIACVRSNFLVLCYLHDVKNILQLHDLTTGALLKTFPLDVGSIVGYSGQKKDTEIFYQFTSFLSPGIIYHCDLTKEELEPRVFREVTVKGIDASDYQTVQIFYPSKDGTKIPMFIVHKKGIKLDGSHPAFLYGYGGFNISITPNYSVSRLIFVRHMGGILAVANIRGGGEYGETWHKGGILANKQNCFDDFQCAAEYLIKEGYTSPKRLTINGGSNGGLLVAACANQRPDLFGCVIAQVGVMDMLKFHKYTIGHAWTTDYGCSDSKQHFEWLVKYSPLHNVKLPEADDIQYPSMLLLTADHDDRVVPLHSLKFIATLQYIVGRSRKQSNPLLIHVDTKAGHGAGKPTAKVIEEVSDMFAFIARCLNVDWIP

[14] = system: Rattus norvegicus; assay: Toxicity in rat assessed as mortality at 100 mg/kg/day, po for 14 days; format: organism-based; set-up: route oral; conditions: in vivo, 336 h
How it was run: (§3)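 Exploratory 14-day oral safety study in male rats, dosed daily. Endpoints were mortality, physical signs observed over the dosing period, and clinical pathology parameters, including glucose and triglycerides.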

[15] = Ratio of drug level in brain to plasma in human
[16] = Unbound fraction in CD-1 mouse plasma at 1 to 100 uM; format: ADME, cell-free; how it was run: as §2
[17] = system: Rattus norvegicus; assay: Toxicity in rat assessed as decrease in glucose level at 100 mg/kg/day, po for 14 days; format: organism-based; set-up: route oral; conditions: in vivo, 336 h; how it was run: as §3
[18] = Cmax in rat at 100 mg/kg/day, po administered for 14 days; format: ADME, organism-based; set-up: dose 100 mg/kg/day, route oral; conditions: in vivo; how it was run: as §1
[19] = system: Rattus norvegicus; assay: Toxicity in rat assessed as decrease in cholesterol level at 100 mg/kg/day, po for 14 days; format: organism-based; set-up: route oral; conditions: in vivo, 336 h; how it was run: as §3
[20] = system: Rattus norvegicus; assay: Toxicity in rat assessed as decrease in triglyceride level at 100 mg/kg/day, po for 14 days; format: organism-based; set-up: route oral; conditions: in vivo, 336 h; how it was run: as §3
[21] = target: Voltage-dependent L-type calcium channel subunit alpha-1C (Homo sapiens, UniProt Q13936); assay: Inhibition of Cav1.2 (unknown origin)
Chain of Voltage-dependent L-type calcium channel subunit alpha-1C (Q13936 whole entry): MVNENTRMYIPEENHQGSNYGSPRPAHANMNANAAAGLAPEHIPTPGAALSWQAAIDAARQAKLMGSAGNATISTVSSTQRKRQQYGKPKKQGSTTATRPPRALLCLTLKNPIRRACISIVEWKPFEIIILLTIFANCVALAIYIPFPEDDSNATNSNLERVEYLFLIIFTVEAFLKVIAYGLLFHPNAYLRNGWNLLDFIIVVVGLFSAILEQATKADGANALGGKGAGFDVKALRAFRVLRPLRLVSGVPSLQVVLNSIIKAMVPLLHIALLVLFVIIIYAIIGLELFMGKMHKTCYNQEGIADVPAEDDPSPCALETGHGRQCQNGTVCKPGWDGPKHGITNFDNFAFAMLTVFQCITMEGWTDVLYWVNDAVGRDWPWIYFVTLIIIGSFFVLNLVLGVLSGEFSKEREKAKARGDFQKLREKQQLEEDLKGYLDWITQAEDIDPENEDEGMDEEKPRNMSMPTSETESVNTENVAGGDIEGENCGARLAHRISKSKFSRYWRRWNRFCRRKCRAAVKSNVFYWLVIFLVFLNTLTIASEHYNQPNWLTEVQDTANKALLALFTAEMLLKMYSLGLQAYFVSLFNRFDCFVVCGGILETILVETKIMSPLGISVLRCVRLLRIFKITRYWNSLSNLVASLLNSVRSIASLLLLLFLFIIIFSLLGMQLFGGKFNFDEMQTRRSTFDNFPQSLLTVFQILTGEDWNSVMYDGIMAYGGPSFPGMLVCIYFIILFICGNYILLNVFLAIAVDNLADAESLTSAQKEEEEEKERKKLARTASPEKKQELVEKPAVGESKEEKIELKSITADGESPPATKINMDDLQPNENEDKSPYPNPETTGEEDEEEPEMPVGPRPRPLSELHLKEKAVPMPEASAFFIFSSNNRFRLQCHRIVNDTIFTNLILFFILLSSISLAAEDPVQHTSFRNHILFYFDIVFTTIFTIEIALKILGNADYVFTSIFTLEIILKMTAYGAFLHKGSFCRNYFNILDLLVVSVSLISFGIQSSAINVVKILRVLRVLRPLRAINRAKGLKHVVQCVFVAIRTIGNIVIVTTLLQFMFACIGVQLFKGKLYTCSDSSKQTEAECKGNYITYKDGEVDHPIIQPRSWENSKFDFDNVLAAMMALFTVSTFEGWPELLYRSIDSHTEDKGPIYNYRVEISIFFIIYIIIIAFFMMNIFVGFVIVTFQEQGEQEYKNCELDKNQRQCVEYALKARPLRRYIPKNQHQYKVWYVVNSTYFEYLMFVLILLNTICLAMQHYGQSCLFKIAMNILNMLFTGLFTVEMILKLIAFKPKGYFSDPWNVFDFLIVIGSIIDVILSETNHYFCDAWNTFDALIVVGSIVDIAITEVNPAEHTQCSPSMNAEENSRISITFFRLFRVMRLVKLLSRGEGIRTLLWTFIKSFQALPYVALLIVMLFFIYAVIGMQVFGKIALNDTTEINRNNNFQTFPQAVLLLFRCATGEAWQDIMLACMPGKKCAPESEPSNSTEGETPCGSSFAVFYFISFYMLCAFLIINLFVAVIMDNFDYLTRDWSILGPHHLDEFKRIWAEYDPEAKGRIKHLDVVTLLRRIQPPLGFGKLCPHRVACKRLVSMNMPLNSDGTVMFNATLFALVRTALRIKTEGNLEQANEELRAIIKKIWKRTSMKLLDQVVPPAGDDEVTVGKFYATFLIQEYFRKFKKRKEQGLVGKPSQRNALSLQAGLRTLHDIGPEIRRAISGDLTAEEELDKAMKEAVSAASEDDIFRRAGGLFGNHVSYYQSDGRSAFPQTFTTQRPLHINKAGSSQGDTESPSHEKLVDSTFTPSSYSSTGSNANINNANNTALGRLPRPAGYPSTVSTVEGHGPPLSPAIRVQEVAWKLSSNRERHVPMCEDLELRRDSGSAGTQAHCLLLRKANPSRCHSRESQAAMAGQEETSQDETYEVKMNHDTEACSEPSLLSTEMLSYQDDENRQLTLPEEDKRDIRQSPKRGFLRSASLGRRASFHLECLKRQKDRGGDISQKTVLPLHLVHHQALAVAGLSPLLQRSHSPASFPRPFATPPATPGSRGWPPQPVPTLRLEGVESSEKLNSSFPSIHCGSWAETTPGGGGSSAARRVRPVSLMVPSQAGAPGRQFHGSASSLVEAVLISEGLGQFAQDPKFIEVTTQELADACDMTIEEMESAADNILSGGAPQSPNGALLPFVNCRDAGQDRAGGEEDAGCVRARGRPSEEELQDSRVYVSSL

[22] = species: Mus musculus; assay: animal or person; conditions: Blood, po, 1 h, read-out: INH; remark: listed apart in the source
[23] = system: Rattus norvegicus; assay: Toxicity in rat assessed as physical signs at 100 mg/kg/day, po for 14 days; format: organism-based; set-up: route oral; conditions: in vivo, 336 h; how it was run: as §3
[24] = target: Voltage-gated L-type calcium channel (Homo sapiens, UniProt Q13936+Q13698+Q01668+O60840); assay: Effect on L-type Ca2+ channel (unknown origin) up to 30 uM
How it was run: (§4)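 Cardiac ion channel panel run on PatchXpress, testing functional currents (hERG/IKr, INa, ICaL) up to 30 μM. IKr was additionally assessed by nonfunctional MK-499 displacement binding.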

[25] = Ratio of drug level in brain to plasma in CD-1 mouse
[26] = target: Sodium channel protein type 5 subunit alpha (Homo sapiens, UniProt Q14524); assay: Inhibition of Nav1.5 (unknown origin); how it was run: as §4
Chain of Sodium channel protein type 5 subunit alpha (Q14524 whole entry): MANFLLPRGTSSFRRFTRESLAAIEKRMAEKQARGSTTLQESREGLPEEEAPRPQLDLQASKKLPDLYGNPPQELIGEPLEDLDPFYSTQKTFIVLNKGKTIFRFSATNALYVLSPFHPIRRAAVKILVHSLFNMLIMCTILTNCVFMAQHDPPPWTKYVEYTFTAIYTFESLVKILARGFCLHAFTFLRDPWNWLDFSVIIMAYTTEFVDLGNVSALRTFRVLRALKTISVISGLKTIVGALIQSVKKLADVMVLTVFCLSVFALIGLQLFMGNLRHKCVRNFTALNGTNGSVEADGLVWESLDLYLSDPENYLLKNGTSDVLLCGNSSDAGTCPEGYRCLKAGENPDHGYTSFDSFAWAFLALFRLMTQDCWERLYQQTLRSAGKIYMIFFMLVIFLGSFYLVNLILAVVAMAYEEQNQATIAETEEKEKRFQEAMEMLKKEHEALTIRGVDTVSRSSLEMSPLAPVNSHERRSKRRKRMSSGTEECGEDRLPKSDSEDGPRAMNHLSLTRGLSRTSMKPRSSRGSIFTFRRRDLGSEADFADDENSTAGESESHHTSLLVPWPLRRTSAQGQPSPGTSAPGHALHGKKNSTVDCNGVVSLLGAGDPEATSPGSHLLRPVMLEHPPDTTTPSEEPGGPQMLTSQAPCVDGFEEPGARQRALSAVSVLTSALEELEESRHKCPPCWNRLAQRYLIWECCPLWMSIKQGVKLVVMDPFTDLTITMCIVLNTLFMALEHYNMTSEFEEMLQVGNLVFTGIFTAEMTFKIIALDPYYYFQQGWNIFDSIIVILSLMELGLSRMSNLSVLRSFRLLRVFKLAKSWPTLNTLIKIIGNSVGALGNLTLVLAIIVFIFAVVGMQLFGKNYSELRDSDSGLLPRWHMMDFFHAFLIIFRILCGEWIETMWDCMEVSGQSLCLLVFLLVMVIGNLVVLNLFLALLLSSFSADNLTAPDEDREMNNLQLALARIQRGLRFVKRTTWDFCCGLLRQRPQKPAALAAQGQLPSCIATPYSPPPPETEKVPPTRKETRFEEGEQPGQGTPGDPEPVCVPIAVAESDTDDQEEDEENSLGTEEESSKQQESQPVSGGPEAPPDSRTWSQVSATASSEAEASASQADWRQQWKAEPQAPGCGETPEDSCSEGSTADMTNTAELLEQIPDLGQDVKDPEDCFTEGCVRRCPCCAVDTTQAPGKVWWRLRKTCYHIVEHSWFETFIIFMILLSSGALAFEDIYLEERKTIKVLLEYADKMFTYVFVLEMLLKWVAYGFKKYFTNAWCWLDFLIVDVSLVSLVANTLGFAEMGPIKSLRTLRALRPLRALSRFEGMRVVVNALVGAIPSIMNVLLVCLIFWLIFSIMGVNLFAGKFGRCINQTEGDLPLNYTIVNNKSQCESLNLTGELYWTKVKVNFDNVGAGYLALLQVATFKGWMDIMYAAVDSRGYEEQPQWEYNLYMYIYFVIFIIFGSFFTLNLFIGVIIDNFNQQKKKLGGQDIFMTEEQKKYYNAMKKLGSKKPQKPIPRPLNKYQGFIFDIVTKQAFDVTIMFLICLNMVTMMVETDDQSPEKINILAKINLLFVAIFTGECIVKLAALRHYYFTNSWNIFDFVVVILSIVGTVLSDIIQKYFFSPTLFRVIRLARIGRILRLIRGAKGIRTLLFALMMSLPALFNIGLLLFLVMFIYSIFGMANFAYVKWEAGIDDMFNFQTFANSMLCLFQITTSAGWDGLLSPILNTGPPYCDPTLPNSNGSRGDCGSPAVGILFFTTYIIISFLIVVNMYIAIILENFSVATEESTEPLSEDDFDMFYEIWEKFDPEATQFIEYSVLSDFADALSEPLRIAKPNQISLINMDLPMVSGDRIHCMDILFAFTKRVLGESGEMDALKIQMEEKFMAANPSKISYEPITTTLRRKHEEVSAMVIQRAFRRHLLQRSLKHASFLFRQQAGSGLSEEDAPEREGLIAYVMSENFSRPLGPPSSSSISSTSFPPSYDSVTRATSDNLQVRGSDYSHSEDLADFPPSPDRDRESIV

[27] = target: Dipeptidyl peptidase 9 (Homo sapiens, UniProt Q86TI2); assay: Inhibition of DPP9 (unknown origin)
[28] = target: T2, Prolyl endopeptidase FAP (Homo sapiens, UniProt Q12884); assay: Inhibition of FAP (unknown origin)
T2 sequence (Q12884 whole entry): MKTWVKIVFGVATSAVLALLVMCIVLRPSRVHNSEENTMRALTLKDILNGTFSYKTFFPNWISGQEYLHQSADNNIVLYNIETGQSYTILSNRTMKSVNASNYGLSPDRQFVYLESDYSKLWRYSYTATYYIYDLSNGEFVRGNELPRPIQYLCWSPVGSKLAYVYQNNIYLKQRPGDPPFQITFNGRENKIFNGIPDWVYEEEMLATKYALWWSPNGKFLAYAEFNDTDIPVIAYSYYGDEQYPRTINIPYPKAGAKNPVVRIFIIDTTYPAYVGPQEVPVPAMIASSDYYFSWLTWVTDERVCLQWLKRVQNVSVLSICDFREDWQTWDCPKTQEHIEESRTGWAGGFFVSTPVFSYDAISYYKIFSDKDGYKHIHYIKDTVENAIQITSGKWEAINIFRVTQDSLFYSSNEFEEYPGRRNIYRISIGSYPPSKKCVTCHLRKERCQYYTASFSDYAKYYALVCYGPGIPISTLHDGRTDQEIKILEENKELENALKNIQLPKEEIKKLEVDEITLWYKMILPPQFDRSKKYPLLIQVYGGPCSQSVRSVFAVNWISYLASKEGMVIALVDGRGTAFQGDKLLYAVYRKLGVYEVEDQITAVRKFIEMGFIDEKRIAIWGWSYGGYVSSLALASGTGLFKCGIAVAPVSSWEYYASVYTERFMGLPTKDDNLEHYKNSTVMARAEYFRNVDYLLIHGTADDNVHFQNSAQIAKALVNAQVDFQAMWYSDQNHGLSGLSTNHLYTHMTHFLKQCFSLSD

[29] = species: Mus musculus; assay: animal or person; conditions: Plasma, po, read-out: INH
[30] = system: Plasma; assay: Plasma concentration in mouse at 0.3 mg/kg, po; format: ADME, organism-based; set-up: dose 0.3 mg/kg, route oral; conditions: in vivo
How it was run: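 Lean mice dosed orally 1 h before an oral dextrose challenge (OGTT); plasma drug concentration measured alongside plasma DPP-4 activity in the accompanying pharmacodynamic study.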

[31] = AUC (0 to 24 hrs) in rat at 100 mg/kg/day, po administered for 14 days; format: ADME, organism-based; set-up: dose 100 mg/kg/day, time < 24 hr, route oral; conditions: plasma; how it was run: as §1
[32] = system: Rattus norvegicus; assay: Dose normalized AUC in Sprague-Dawley rat at 1 mg/kg, iv and 2 mg/kg, po administered via gavage by LC-MS/MS analysis; format: ADME, organism-based; conditions: in vivo
How it was run: (§5)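 Male Sprague-Dawley rats, fasted overnight with water ad libitum and fed 4 h after dosing. TFA salt given as a saline solution, either 1 mg/kg iv via femoral-vein cannula (n = 2) or 2 mg/kg po by gavage (n = 3). EDTA blood taken at 5 min (iv only), 15 and 30 min, and 1, 2, 4, 6, 8, 24 and 48 h. Plasma protein-precipitated with acetonitrile and assayed by LC-MS/MS; noncompartmental analysis.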

[33] = Oral bioavailability in Sprague-Dawley rat at 2 mg/kg administered via gavage by LC-MS/MS analysis; format: ADME, organism-based; conditions: in vivo; how it was run: as §5
[34] = Volume of distribution at steady state in beagle dog at 1 mg/kg, iv and 2 mg/kg, po administered via gavage by LC-MS/MS analysis; format: ADME, organism-based, Canis lupus familiaris; conditions: in vivo, read-out: Vdss
How it was run: (§6)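 Beagle dogs, fasted overnight with water ad libitum and fed 4 h postdose. TFA salt in saline given 1 mg/kg iv via cephalic vein (n = 2) or 2 mg/kg by gastric gavage (n = 2). EDTA blood drawn at 5 min (iv only), 15 and 30 min, and 1, 2, 4, 6, 8, 24, 30, 48 and 72 h. Acetonitrile-precipitated plasma quantified by LC-MS/MS; parameters derived noncompartmentally.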

[35] = in vivo; conditions: beagle, dog, po, 2 mg/kg
[36] = Cmax in Sprague-Dawley rat at 2 mg/kg, po administered via gavage by LC-MS/MS analysis; format: ADME, organism-based; set-up: dose 2 mg/kg, route oral; conditions: in vivo; how it was run: as §5
[37] = Cmax in beagle dog at 2 mg/kg, po administered via gavage by LC-MS/MS analysis; format: ADME, organism-based, Canis lupus familiaris; set-up: dose 2 mg/kg, route oral; conditions: in vivo; how it was run: as §6
[38] = in vivo; conditions: beagle, dog
[39] = Plasma clearance in Sprague-Dawley rat at 1 mg/kg, iv and 2 mg/kg, po administered via gavage by LC-MS/MS analysis; format: ADME, organism-based; how it was run: as §5
[40] = system: Canis familiaris; assay: Dose normalized AUC in beagle dog at 1 mg/kg, iv and 2 mg/kg, po administered via gavage by LC-MS/MS analysis; format: ADME, organism-based, Canis lupus familiaris; conditions: in vivo; how it was run: as §6
[41] = in vivo; conditions: beagle, dog, plasma, iv, 1 mg/kg
[42] = Tmax in Sprague-Dawley rat at 1 mg/kg, iv and 2 mg/kg, po administered via gavage by LC-MS/MS analysis; format: ADME, organism-based; conditions: in vivo; how it was run: as §5
[43] = Volume of distribution at steady state in Sprague-Dawley rat at 1 mg/kg, iv and 2 mg/kg, po administered via gavage by LC-MS/MS analysis; format: ADME, organism-based; conditions: in vivo, read-out: Vdss; how it was run: as §5
[44] = Tmax in beagle dog at 1 mg/kg, iv and 2 mg/kg, po administered via gavage by LC-MS/MS analysis; format: ADME, organism-based, Canis lupus familiaris; conditions: in vivo; how it was run: as §6
[45] = Terminal half life in Sprague-Dawley rat at 1 mg/kg, iv and 2 mg/kg, po administered via gavage by LC-MS/MS analysis; format: ADME, organism-based; conditions: in vivo, read-out: beta t1/2 (converted); how it was run: as §5

Chain of Dipeptidyl peptidase 8 (Q6V1X1 whole entry): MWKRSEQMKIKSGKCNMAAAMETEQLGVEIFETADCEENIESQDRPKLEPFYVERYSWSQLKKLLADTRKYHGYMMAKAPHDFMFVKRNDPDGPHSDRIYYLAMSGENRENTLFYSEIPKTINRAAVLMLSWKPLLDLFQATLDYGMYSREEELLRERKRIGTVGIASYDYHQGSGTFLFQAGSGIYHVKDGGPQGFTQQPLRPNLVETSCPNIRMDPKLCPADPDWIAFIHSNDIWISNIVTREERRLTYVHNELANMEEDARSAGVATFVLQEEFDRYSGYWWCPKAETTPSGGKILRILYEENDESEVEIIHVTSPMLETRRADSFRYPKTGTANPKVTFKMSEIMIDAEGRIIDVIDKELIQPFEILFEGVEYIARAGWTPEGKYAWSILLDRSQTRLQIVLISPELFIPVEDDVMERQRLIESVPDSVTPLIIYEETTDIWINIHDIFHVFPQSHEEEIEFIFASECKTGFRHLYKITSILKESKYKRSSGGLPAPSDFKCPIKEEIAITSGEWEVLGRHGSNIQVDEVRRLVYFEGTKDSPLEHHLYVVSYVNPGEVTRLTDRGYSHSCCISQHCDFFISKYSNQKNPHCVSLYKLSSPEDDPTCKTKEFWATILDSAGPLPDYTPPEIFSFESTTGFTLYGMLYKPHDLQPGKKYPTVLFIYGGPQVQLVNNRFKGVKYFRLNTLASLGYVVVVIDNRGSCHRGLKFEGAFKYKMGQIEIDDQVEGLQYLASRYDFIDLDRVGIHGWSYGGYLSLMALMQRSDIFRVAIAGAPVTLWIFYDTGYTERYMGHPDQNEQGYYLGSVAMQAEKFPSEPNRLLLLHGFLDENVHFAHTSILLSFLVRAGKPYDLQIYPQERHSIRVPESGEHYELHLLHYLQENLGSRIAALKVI

Compound: CS(=O)(=O)n1cc2c(n1)CN([C@H]1CO[C@H](c3cc(F)ccc3F)[C@@H](N)C1)C2 [OMARIGLIPTIN]
- IC50 [1]: > 67 µM
- IC50 [2]: > 67 µM
- inhibition in vivo at 0.01 mg/kg [3]: 7%
- IC50 [4]: 0.0439 µM
- Kp [5]: 0.6
- Activity [6]: Non-toxic
- Tmax [7]: 2 h
- Kp [8]: 0.6
- fraction unbound at up to 100 µM [9]: 0.68
- IC50 [10]: > 30 µM
- fraction unbound at up to 100 µM [11]: 0.15
- fraction unbound at up to 100 µM [12]: 0.43
- IC50 [13]: > 67 µM
- Activity [14]: Non-toxic
- Kp [15]: 0.6
- fraction unbound at up to 100 µM [16]: 0.38
- Activity [17]: Toxic
- Cmax [18]: 371 µM
- Activity [19]: Toxic
- Activity [20]: Toxic
- IC50 [21]: > 30 µM
- inhibition in vivo at 0.3 mg/kg [22]: 51%
- Activity [23]: Non-toxic
- Activity [24]: Not Active
- Kp [25]: 0.6
- IC50 [26]: > 30 µM
- IC50 [27]: > 67 µM
- IC50 [28]: > 67 µM
- inhibition in vivo at 0.3 mg/kg [29]: 85%
- concentration [30]: 0.521 µM
- AUC at 24 h [31]: 5000 µM·h

Compound: CS(=O)(=O)n1cc2c(n1)CN([C@H]1CO[C@H](c3cc(F)ccc3F)[C@@H](N)C1)C2.O=C(O)C(F)(F)F
- AUC/dose [32]: 47.8 µM·h/mg/kg
- bioavailability [33]: 100%
- Vd [34]: 1.3 L/kg
- bioavailability [35]: 100%
- Cmax [36]: 9 µM
- Cmax [37]: 5.9 µM
- half-life [38]: 22 h
- clearance [39]: 1.1 mL/min/kg
- AUC/dose [40]: 54 µM·h/mg/kg
- clearance [41]: 0.9 mL/min/kg
- Tmax [42]: 1 h
- Vd [43]: 0.8 L/kg
- Tmax [44]: 1.3 h
- half-life [45]: 11 h
